What is called IC50 is the concentration that gives 50% inhibition. In general, logP refers to the decadic logarithm of the partition coefficient of the neutral form, usually between octanol and water. A high value points to higher lipophilicity.

Series [1] in a line: Cytotoxicity against AGT-deficient human SF126 cells assessed as reduction in cell viability measured after 24 hrs by CCK8 assay. In kind it is functional, cell-based. The following applies: SF-126, 24 h. A general note: Tetrazolium dyes change colour on reduction, which living cells bring about.
Series [2] can be described thus: Cytotoxicity against AGT-positive human SF767 cells assessed as reduction in cell viability measured after 24 hrs by CCK8 assay. The format is functional, cell-based. Conditions: SF767, 24 h.
Series [3] in a line: Potency index, ratio of ACNU IC50 in combination with O6-BG to test compound IC50 for AGT-positive human SF763 cells. The format is functional. A digest of the protocol: (§1)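 Survival curves were run in AGT-high human glioma SF763 cells. […] The index is the IC50 of the combination divided by the test compound's IC50.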
Series [4] is filed under the species Bos taurus. Put plainly: Binding affinity to calf thymus DNA assessed as increase in dG-dC crosslinking incubated for 12 hrs under dark condition by HPLC-ESI-MS/MS analysis. Put shortly: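 Calf thymus DNA treated directly with drug at 0.1, 0.2, 0.4 and 0.6 mM. dG-dC cross-link levels measured by HPLC-ESI-MS/MS.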
For series [5], the system named is SF-126. Kind of series: Binding affinity to DNA in AGT-deficient human SF126 cells assessed as increase in dG-dC crosslinking incubated for 12 hrs by HPLC-ESI-MS/MS analysis. In kind it is cell-based. A digest of the protocol: (§2)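 Glioma cells exposed to drug at 0.1, 0.2, 0.4 and 0.6 mM. Genomic DNA then extracted and dG-dC interstrand cross-link levels quantified by HPLC-ESI-MS/MS. Triplicate determinations (n=3) per concentration.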

Series [6] is described as follows: Potency index, ratio of ACNU IC50 to test compound IC50 for AGT-positive human SF763 cells. In kind it is functional. A digest of the protocol: (§3)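 Cell survival curves were run in human glioma cells, with SF763 high in AGT and SF126 lacking AGT. IC50 values came from the curves. The index is the IC50 of ACNU or BCNU alone divided by the test compound's IC50.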

Series [7] in a line: Cytotoxicity against AGT-positive human SF763 cells assessed as reduction in cell viability measured after 24 hrs by CCK8 assay. Conditions: SF763, 24 h. The format is functional, cell-based.
Series [8] is described as follows: n-Octanol/water partition coefficient, log P of the compound at 2 mM by HPLC analysis. In kind it is physicochemical.
The nature of series [9]: Potency index, ratio of BCNU IC50 in combination with O6-BG to test compound IC50 for AGT-positive human SF763 cells. In kind it is functional. A digest of the protocol: as §1
Series [10] has as its system SF-126. Put plainly: Potency index, ratio of ACNU IC50 to test compound IC50 for AGT-deficient human SF126 cells. The format is functional. A digest of the protocol: as §3
A short description of series [11]: Potency index, ratio of BCNU IC50 to test compound IC50 for AGT-positive human SF763 cells. In kind it is functional. A digest of the protocol:
as §3

In series [12] the target is T1, Methylated-DNA--protein-cysteine methyltransferase (Homo sapiens) (UniProt P16455).
T1 sequence (whole entry): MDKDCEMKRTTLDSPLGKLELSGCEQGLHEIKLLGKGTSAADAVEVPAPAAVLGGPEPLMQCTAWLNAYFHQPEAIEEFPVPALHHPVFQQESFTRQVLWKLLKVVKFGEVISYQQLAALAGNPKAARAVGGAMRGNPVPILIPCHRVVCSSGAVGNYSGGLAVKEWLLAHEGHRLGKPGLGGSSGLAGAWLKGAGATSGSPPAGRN
Kind of series: Inhibition of AGT in human SF763 cells assessed as increase in dG-dC crosslinking incubated for 12 hrs by HPLC-ESI-MS/MS analysis. The format is cell-based. A digest of the protocol: as §2

Series [13] addresses T1, Methylated-DNA--protein-cysteine methyltransferase (Homo sapiens). Kind of series: Inhibition of AGT in human SF767 cells assessed as increase in dG-dC crosslinking incubated for 12 hrs by HPLC-ESI-MS/MS analysis. The format is cell-based. A digest of the protocol:
as §2

Series [14] in a line: Cytotoxicity against AGT-positive human SF763 cells assessed as reduction in cell viability pretreated with O6-BG for 2 hrs followed by addition of compound measured after 24 hrs by CCK8 assay. The format is functional, cell-based. Put shortly:
(§4)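 Nitrosourea combined with 20 µM O6-BG. Survival curves were generated for the glioma cells across a range of drug concentrations, and IC50 was read from those curves.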

Series [15] in a line: Cytotoxicity against AGT-deficient human SF126 cells assessed as reduction in cell viability pretreated with O6-BG for 2 hrs followed by addition of compound measured after 24 hrs by CCK8 assay. The format is functional, cell-based. The following applies: SF-126. Put shortly:
as §4

Series [16] in a line: Cytotoxicity against AGT-positive human SF767 cells assessed as reduction in cell viability pretreated with O6-BG for 2 hrs followed by addition of compound measured after 24 hrs by CCK8 assay. The format is functional, cell-based. A digest of the protocol:
as §4

On to `Nc1nc(OCc2ccccc2)c2ncn(CCNC(=O)N(CCCl)N=O)c2n1`, for which the IC50 in [1] was found to be 52 µM; in series [2] it was 58 µM; in series [7], 60 µM. In addition, the “Ratio IC50” value in series [3] was 17; in series [6], 27; in series [9] it was 3.3; in series [10] it was 7 - 9; in series [11], 5.8. Further, the Activity entry in series [4] and in [5] was “Dose-dependent effect” throughout. In series [8], this molecule showed a logP at 2000 µM of 1.81. In addition, the inhibition entry in series [12] and in series [13] was “Dose-dependent effect” throughout.

Turning to `O=NN(CCCl)C(=O)NCCCl` [CARMUSTINE], the IC50 in series [1] turned out to be 85 µM; in series [2] it was 130 µM; in series [14], 200 µM; in [15], 55 µM; in [7], 350 µM; in series [16] it was 120 µM. Further, the Activity entry in series [4] and in [5] was “Dose-dependent effect” each time. The inhibition entry in series [12] and in series [13] was “Dose-dependent effect” in each case.

Take `Cc1ncc(CNC(=O)N(CCCl)N=O)c(N)n1` [NIMUSTINE]: the IC50 in [1] was found to be 450 µM; in series [2], 570 µM; in series [15], 360 µM; in series [7] it was 1600 µM; in series [16] it was 400 µM. The Activity entry in series [4] and in [5] was “Dose-dependent effect” throughout. Moreover, the inhibition result in series [12] and in series [13] was “Dose-dependent effect” in each case.

The record behind these values is ChEMBL document CHEMBL3877330, “Synthesis and Antitumor Activity Evaluation of a Novel Combi-nitrosourea Prodrug: BGCNU” (ACS Med Chem Lett, 2017).
